Source: article PMC12123421 (Journal of medicinal chemistry, 2022)
“Also recorded” adds a separate entry of the source.

Assays:
P. gingivalis ATCC 33277 [1] = assay: Percent growth inhibition of planktonic P. gingivalis, colorimetric WST-1 assay; type: cell-based, Porphyromonas gingivalis; conditions: for P. gingivalis growth inhibition: 2.5 h after addition of WST-1; for inhibition at 100 µM / inhibition at 10 µM: Porphyromonas gingivalis, ATCC33277, read-out: P. gingivalis growth inhibition
BEAS-2B = assay: Mammalian cytotoxicity assay; type: cell-based, human; conditions: for concentration up to which no toxicity was observed (BEAS-2B): range 0–62.6 μg/mL, 24 h; for non-toxic concentration as fold of bactericidal concentration (BEAS-2B): vs bactericidal concentration against P. gingivalis
Outline: (§1)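 Cells counted at about 80% confluence and seeded in 96-well plates: 10,000 cells/well for HEK-293, 3,000 cells/well for BEAS-2B and HepG2. Adhered 16 h at 37 °C, 5% CO2. Fresh medium with test compound at 0–62.6 μg/mL (from 1000× stocks) or 0.1% DMSO added, 24 h. Resazurin added 6 h; fluorescence read at 560/590 nm. Survival expressed relative to DMSO wells after medium-only blank subtraction.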

HEK-293 = assay: Mammalian cytotoxicity assay; type: cell-based, human; conditions: for concentration up to which no toxicity was exhibited (HEK-293): range 0–62.6 μg/mL, 24 h; for non-toxic concentration as fold of bactericidal concentration (HEK-293): vs bactericidal concentration against P. gingivalis
Outline: as §1

HepG2 = assay: Mammalian cytotoxicity assay; type: cell-based; conditions: for concentration up to which no toxicity was exhibited (HepG2): range 0–62.6 μg/mL, 24 h; for non-toxic concentration as fold of bactericidal concentration (HepG2): vs bactericidal concentration against P. gingivalis
Outline: as §1

P. gingivalis ATCC 33277 [2] = assay: Colony forming unit; type: cell-based, Porphyromonas gingivalis; conditions: 24 h exposure, CFUs counted after 5 days
Outline: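 P. gingivalis ATCC 33277 at 1 × 10^8 cells/well, grown exponentially in supplemented BHI under anaerobic conditions in 96-well plates. Exposed 24 h to test compound in DMSO at 1, 10 or 100 μM. Negative controls were medium or DMSO; positive controls were tetracycline 2.81 μM and zafirlukast 25 and 50 μM. Cultures diluted 1:400, spread on blood agar, and CFUs counted after 5 days anaerobic.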

[3] = Cytotoxic effect on oral epithelial cells; type: cell-based, human; conditions: human, OKF6/hTERT immortalized oral keratinocyte cells
[4] = system: immortalized oral keratinocyte (OKF6) cells; assay: Cytotoxic effect on oral epithelial cells; type: cell-based, human; conditions: 24 h, microscopy
F. nucleatum ATCC 25586 = assay: Percent growth inhibition, colorimetric WST-1 assay; type: cell-based, Fusobacterium nucleatum; conditions: 24 h, 30 min after addition of WST-1
Outline: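 F. nucleatum was grown in supplemented BHI to log phase (3–4 h after subculture), then seeded at 10^8 cells/well in 90 μL. It was exposed anaerobically to test compound in DMSO (1, 10, 100 μM) for 24 h. WST-1 reagent was added, and absorbance was read at 405 nm (reference 600 nm). % inhibition = 100 × [OD(control) − OD(treated)]/OD(control).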

[5] = system: P. gingivalis ATCC 33277 biofilm; assay: Inhibition of mono-species biofilm growth, safranin staining; type: cell-based, Porphyromonas gingivalis; conditions: at all concentrations tested (10, 25, 50, and 100 μM), 48 h
Outline: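 P. gingivalis ATCC 33277 at 1 × 10^8 bacteria/well, grown logarithmically in supplemented BHI in 96-well plates. Exposed to test compound in DMSO (10, 25, 50, 100 μM) for 48 h, anaerobic, gentle shaking. Negative controls were medium or DMSO; positive controls were tetracycline 2.81 μM and zafirlukast 50 μM. Medium removed, biofilm washed three times with PBS, stained with 0.1% safranin, and percentage biofilm growth determined.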

[6] = system: murine red blood cells (mRBCs); assay: Hemolytic activity against murine red blood cells; type: cell-based; conditions: at concentrations up to 27 μg/mL, data not shown
[7] = at all concentrations tested (1, 10, and 100 μM)

## COc1ccc(Cc2cn(C)c3ccc([N+](=O)[O-])cc23)cc1C(=O)NS(=O)(=O)c1ccccc1F [Compound 21a]
P. gingivalis ATCC 33277 [1]; 100 μM, 24 h
  P. gingivalis growth inhibition: comparable or superior activity
P. gingivalis ATCC 33277 [1]
  inhibition at 100 µM: 61 to 73%
BEAS-2B
  concentration up to which no toxicity was observed (BEAS-2B): up to 62.6 μg/mL
  non-toxic concentration as fold of bactericidal concentration (BEAS-2B): 11- to 13 fold
HEK-293
  concentration up to which no toxicity was exhibited (HEK-293): up to 62.6 μg/mL
  non-toxic concentration as fold of bactericidal concentration (HEK-293): 11- to 13 fold
HepG2
  concentration up to which no toxicity was exhibited (HepG2): up to 62.6 μg/mL
  non-toxic concentration as fold of bactericidal concentration (HepG2): 11- to 13 fold

## COc1ccc(Cc2cn(C)c3ccc([N+](=O)[O-])cc23)cc1C(=O)NS(=O)(=O)c1ccccc1Cl [Compound 21b]
P. gingivalis ATCC 33277 [1]; 100 μM, 24 h
  P. gingivalis growth inhibition: comparable or superior activity
P. gingivalis ATCC 33277 [1]
  inhibition at 100 µM: 61 to 73%
BEAS-2B
  concentration up to which no toxicity was observed (BEAS-2B): up to 31.3 μg/mL
  non-toxic concentration as fold of bactericidal concentration (BEAS-2B): 6 fold
HEK-293
  concentration up to which no toxicity was exhibited (HEK-293): up to 62.6 μg/mL
  non-toxic concentration as fold of bactericidal concentration (HEK-293): 11- to 13 fold
HepG2
  concentration up to which no toxicity was exhibited (HepG2): up to 62.6 μg/mL
  non-toxic concentration as fold of bactericidal concentration (HepG2): 11- to 13 fold
P. gingivalis ATCC 33277 [2]; 10 μM, 10 µM
  growth inhibition by CFU assay (bactericidal activity): bactericidal
[3]
  viability at 24 h, 10 µM: 9 to 63%
  viability at 24 h, 100 µM: 5 to 23%
[4]; 100 μM
  cytotoxicity to OKF6 cells by cell morphology and density: slight increase in cytotoxicity

## COc1ccc(Cc2cn(C)c3ccc([N+](=O)[O-])cc23)cc1C(=O)NS(=O)(=O)c1ccccc1Br [Compound 21c]
P. gingivalis ATCC 33277 [1]; 100 μM, 24 h
  P. gingivalis growth inhibition: comparable or superior activity
P. gingivalis ATCC 33277 [1]
  inhibition at 100 µM: 61 to 73%
BEAS-2B
  concentration up to which no toxicity was observed (BEAS-2B): up to 31.3 μg/mL
  non-toxic concentration as fold of bactericidal concentration (BEAS-2B): 6 fold
HEK-293
  concentration up to which no toxicity was exhibited (HEK-293): up to 62.6 μg/mL
  non-toxic concentration as fold of bactericidal concentration (HEK-293): 11- to 13 fold
HepG2
  concentration up to which no toxicity was exhibited (HepG2): up to 62.6 μg/mL
  non-toxic concentration as fold of bactericidal concentration (HepG2): 11- to 13 fold
P. gingivalis ATCC 33277 [2]; 10 μM, 10 µM
  growth inhibition by CFU assay (bactericidal activity): bactericidal
[3]
  viability at 24 h, 10 µM: 9 to 63%
  viability at 24 h, 100 µM: 5 to 23%
[4]; 10 μM
  cytotoxicity to OKF6 cells by cell morphology and density: low toxicity
[4]; 100 μM
  cytotoxicity to OKF6 cells by cell morphology and density: slight increase in cytotoxicity

## COc1ccc(Cc2cn(C)c3ccc([N+](=O)[O-])cc23)cc1C(=O)NS(=O)(=O)c1c(F)cccc1F [Compound 21d]
P. gingivalis ATCC 33277 [1]; 100 μM, 24 h
  P. gingivalis growth inhibition: comparable or superior activity
P. gingivalis ATCC 33277 [1]
  inhibition at 100 µM: 61 to 73%
P. gingivalis ATCC 33277 [2]; 10 μM
  growth inhibition by CFU assay (bactericidal activity): not bactericidal
F. nucleatum ATCC 25586; 1 μM
  growth inhibition against F. nucleatum: no activity
F. nucleatum ATCC 25586; 10 μM
  growth inhibition against F. nucleatum: no activity

## COc1ccc(Cc2cn(C)c3ccc([N+](=O)[O-])cc23)cc1C(=O)NS(=O)(=O)c1ccc([N+](=O)[O-])cc1 [Compound 21g]
P. gingivalis ATCC 33277 [1]; 10 μM, 24 h
  P. gingivalis growth inhibition: comparable or superior activity
P. gingivalis ATCC 33277 [1]; 100 μM, 24 h
  P. gingivalis growth inhibition: comparable or superior activity
[5]
  biofilm growth: at least 86%
P. gingivalis ATCC 33277 [2]; 10 μM
  growth inhibition by CFU assay (bactericidal activity): bactericidal

## CCn1cc(Cc2ccc(OC)c(C(=O)NS(=O)(=O)c3ccc([N+](=O)[O-])cc3)c2)c2cc([N+](=O)[O-])ccc21 [Compound 22g]
P. gingivalis ATCC 33277 [1]; 10 μM, 24 h
  P. gingivalis growth inhibition: comparable or superior activity
P. gingivalis ATCC 33277 [1]; 100 μM, 24 h
  P. gingivalis growth inhibition: comparable or superior activity
P. gingivalis ATCC 33277 [2]; 10 μM
  growth inhibition by CFU assay (bactericidal activity): not bactericidal

## CCCn1cc(Cc2ccc(OC)c(C(=O)NS(=O)(=O)c3ccccc3F)c2)c2cc([N+](=O)[O-])ccc21 [Compound 23a]
P. gingivalis ATCC 33277 [1]; 1 μM, 24 h
  P. gingivalis growth inhibition: little to no activity

## CCCn1cc(Cc2ccc(OC)c(C(=O)NS(=O)(=O)c3ccc([N+](=O)[O-])cc3)c2)c2cc([N+](=O)[O-])ccc21 [Compound 23g]
P. gingivalis ATCC 33277 [1]; 1 μM, 24 h
  P. gingivalis growth inhibition: comparable or superior activity
P. gingivalis ATCC 33277 [1]; 10 μM, 24 h
  P. gingivalis growth inhibition: comparable or superior activity
P. gingivalis ATCC 33277 [1]; 100 μM, 24 h
  P. gingivalis growth inhibition: comparable or superior activity
P. gingivalis ATCC 33277 [1]
  inhibition at 10 µM: 77 to 90%
P. gingivalis ATCC 33277 [1]; [7]
  P. gingivalis growth inhibition: 60–90%
P. gingivalis ATCC 33277 [2]; 10 μM
  growth inhibition by CFU assay (bactericidal activity): not bactericidal

## CCCCn1cc(Cc2ccc(OC)c(C(=O)NS(=O)(=O)c3ccccc3F)c2)c2cc([N+](=O)[O-])ccc21 [Compound 24a]
P. gingivalis ATCC 33277 [1]; 1 μM, 24 h
  P. gingivalis growth inhibition: little to no activity

## CCCCn1cc(Cc2ccc(OC)c(C(=O)NS(=O)(=O)c3ccc([N+](=O)[O-])cc3)c2)c2cc([N+](=O)[O-])ccc21 [Compound 24g]
P. gingivalis ATCC 33277 [1]; 1 μM, 24 h
  P. gingivalis growth inhibition: comparable or superior activity
P. gingivalis ATCC 33277 [1]; 10 μM, 24 h
  P. gingivalis growth inhibition: comparable or superior activity
P. gingivalis ATCC 33277 [1]; 100 μM, 24 h
  P. gingivalis growth inhibition: comparable or superior activity
P. gingivalis ATCC 33277 [1]
  inhibition at 10 µM: 77 to 90%
P. gingivalis ATCC 33277 [1]; [7]
  P. gingivalis growth inhibition: 69–90%
P. gingivalis ATCC 33277 [2]; 100 μM
  growth inhibition by CFU assay (bactericidal activity): bactericidal activity
[3]
  viability at 24 h, 10 µM: 9 to 63%
  viability at 24 h, 100 µM: 5 to 23%
[4]; 10 μM
  cytotoxicity to OKF6 cells by cell morphology and density: low toxicity; also recorded: little to no cytotoxicity
[4]; 100 μM
  cytotoxicity to OKF6 cells by cell morphology and density: slight decrease in cell density

## COc1ccc(Cc2cn(CC(C)C)c3ccc([N+](=O)[O-])cc23)cc1C(=O)NS(=O)(=O)c1ccc([N+](=O)[O-])cc1 [Compound 25g]
P. gingivalis ATCC 33277 [1]; 100 μM, 24 h
  P. gingivalis growth inhibition: comparable or superior activity
P. gingivalis ATCC 33277 [1]
  inhibition at 100 µM: 61 to 73%
P. gingivalis ATCC 33277 [2]; 10 μM
  growth inhibition by CFU assay (bactericidal activity): not bactericidal

## COc1cc(C(=O)NS(=O)(=O)c2ccccc2C)ccc1Cc1cn(C)c2ccc(NC(=O)OC3CCCC3)cc12 [ZAF, zafirlukast, reference compound]
BEAS-2B
  concentration up to which no toxicity was observed (BEAS-2B): up to 62.6 μg/mL
HEK-293
  concentration up to which no toxicity was exhibited (HEK-293): up to 31.3 μg/mL
HepG2
  concentration up to which no toxicity was exhibited (HepG2): up to 62.6 μg/mL
[3]
  viability at 24 h, 25 µM: 41%

## C[C@@H]1[C@H](O)[C@@H](C)/C=C/C=C/C=C/C=C/C=C/C=C/C=C/[C@H](O[C@@H]2O[C@H](C)[C@@H](O)[C@H](N)[C@@H]2O)C[C@@H]2O[C@](O)(C[C@@H](O)C[C@@H](O)[C@H](O)CC[C@@H](O)C[C@@H](O)CC(=O)O[C@H]1C)C[C@H](O)[C@H]2C(=O)O [amphotericin B]
[6]
  hemolytic activity: 0%
